Sequences and labels used below:
B1: tRNA (parent)
chain: GUUCCGUUGGCGUAAUGGUAACGCGUCUCCCUCCUAAGGAGAAGACUGCGGGUUCGAGUCCCGUACGGAACG

This sample holds only a part of the variants without activity. A value given as a limit tells only on which side of the number the result lay.

The data set covers variants of B1. The data set can be described thus: yeast fitness relative to wild type (ratio to wild type); higher = fitter; tRNA-Arg(CCU), competitive growth, 37 C, YPD. Summed up: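 The tRNA-Arg(CCU) gene variants were made by chemical synthesis with a 3% per-site mutation rate at 69 sites and inserted at the native genomic locus of Saccharomyces cerevisiae. After pooling, the strains were competed in YPD at 37°C for 24 hours in six parallel replicates. Gene amplicons from the start population and each end population were read by 100-nucleotide paired-end sequencing, and Darwinian fitness relative to wild type was taken from genotype frequency changes. Genotypes needed ≥ 100 starting reads, and estimates < 0.5 were set to 0.5.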
As for GUUCCGUUGGCGUAAUGGUAAGGCGUCUCCCUACUCAGGAGAGGACUGCGGGUUGGAGUCCCGUACGGAACG [C22G C33A A36C A43G C55G], the yeast fitness is 0.595.

Turning to GUUCCGUUGGCGUAAUGGUAAGGCGUCUCCCUCAUAAGGAGAAGACUGAGGGUUCGAGUCCCGUACGGAACG [C22G C34A C49A], the yeast fitness is 0.818.

On to GUUCCGUUGGCGUAAUGGUAAGGCGUCUCCCUUCUAAGGUGAAGACUGCGGGUUCGAGACCCGUACGGAACG [C22G C33U A40U U59A], for which the yeast fitness came to 0.514.

Consider GUUCCGUUGGCGUAAUGGUAAGGCGUCUCCGUCCUAAGGAGAAGACUGCGGGAUCGAGUCCCGUACGGAACG [C22G C31G U53A], for which the yeast fitness was no more than 0.5.

In the case of GUUCCGUUGGCGUAAUGGUAAGGCGUCUUCAUCCUAAGGAGAAGACUGCGGGUUCGAGUCCCGUGCGGAACG [C22G C29U C31A A65G], the yeast fitness is no more than 0.5.

GUUCCGUUGGCGUAAUGGUAAGGCGUCUCCCUACUCAGGAGAUGACUGCGGGUUGGAGUCCCGUACGGAACG [C22G C33A A36C A43U C55G]: the yeast fitness is no more than 0.5.

As for GUUCCGUUGGCGUAAUGGUAAGGCGUCUCCGUCCUAAGGAGAAGACUGCGGGUACGAGUCGCGUACGGCACG [C22G C31G U54A C61G A69C], the yeast fitness is no more than 0.5.

Regarding GUUCCGUUGGCGUAAUGGUAAGGCGUCUCACUCCUAAGGAGAAGACUGAGGGUUCGAGUCCCGUACGGUACG [C22G C30A C49A A69U], the yeast fitness is no more than 0.5.

Consider GUUCCGUUGGCGUAAUGGUAAGGCGUCUCGCUCCUAAGGAGAAGACUGCGGGUUCGAGACCCGUACGGAACG [C22G C30G U59A], for which the yeast fitness is no more than 0.5.

For the variant GUUCCGUUGGCGUAAUGGUAAGGCGUCUUCCUCCUAAGGAGAAGACUGCGGGUUCGAGUCCCGUACGGAACG [C22G C29U], the yeast fitness turned out to be 0.838.

GUUCCGUUGGCGUAAUGGUAAGGCGUCUCCGUCCUGAGGAGAAGACUGCGGGUUCGAGUCCCGUACGGAACG [C22G C31G A36G]: the yeast fitness turned out to be 0.646.

Take GUUCCGUUGGCGUAAUGGUAAGGCGUCUCCUUCCUAAGGAGAAGACUGCGGGUUCGAGUCCUGUUCGGAACG [C22G C31U C62U A65U]: the yeast fitness was no more than 0.5.

For the variant GUUCCGUUGGCGUAAUGGUAAGGCGUCUGCCUCCUAAGGAGAAGACUGCGGGUUCGAGUCCUGUACGGAACG [C22G C29G C62U], the yeast fitness was no more than 0.5.

GUUCCGUUGGCGUAAUGGUAAGGCGUCUCCAUCCUGAGGAGAAGACUGGGGGUUCGAGUCCCCUACGGUACG [C22G C31A A36G C49G G63C A69U]: the yeast fitness turned out to be 0.543.

GUUCCGUUGGCGUAAUGGUAAGGCGUCUCGCUCCUAAGGAGAAGACCGCGGGUUCGAGUCCCGUACGGAUCG [C22G C30G U47C A70U]: the yeast fitness is no more than 0.5.

On to GUUCCGUUGGCGUAAUGGUAAGGCGUCUGCCUCCUAAGGAGAAGAUUGCGGGUUCGAGUCCCGUAUGGAACG [C22G C29G C46U C66U], for which the yeast fitness is no more than 0.5.

As to GUUCCGUUGGCGUAAUGGUAAGGCGUCUCCUUCCUAAGGAGAAGACUGUGGGUUCGAGUCCCGUACGGAACG [C22G C31U C49U], the yeast fitness is 0.989.

For the variant GUUCCGUUGGCGUAAUGGUAAGGCGUCUCACUCCUAAGGAGAAGACUGCGGGUUCGAGUCUCGUACGGAACG [C22G C30A C61U], the yeast fitness is 0.545.

In the case of GUUCCGUUGGCGUAAUGGUAAGGCGUCUCGCUCCUAAGGAGAAGACUGCAGGUUCGUGUCCCGUACGGAGCG [C22G C30G G50A A57U A70G], the yeast fitness was no more than 0.5.

Regarding GUUCCGUUGGCGUAAUGGUAAGGCGUCUGCCUCCUAAGGAGAACACUGCGGGUUCAGGUCCCGUACGGAACG [C22G C29G G44C G56A A57G], the yeast fitness was 0.515.

With GUUCCGUUGGCGUAAUGGUAAGGCGUCUCGCUCCUAAGGAGAAGACUGCGGGUUCGAGUCCCGUACGAAACG [C22G C30G G68A], the yeast fitness was no more than 0.5.

Turning to GUUCCGUUGGCGUAAUGGUAAGGCGUCUCUCUCCUAGGGAGAUGACUGCGGGUUCGAGUCCCGUACGUAACG [C22G C30U A37G A43U G68U], the yeast fitness was no more than 0.5.

GUUCCGUUGGCGUAAUGGUAAGGCGUCUCCAUCCUAAGGAGAAGACUGGGGGUUCGAGUCCCCUACGGUACG [C22G C31A C49G G63C A69U]: the yeast fitness turned out to be 0.603.

Take GUUCCGUUGGCGUAAUGGUAAGGCGUCUCACUCCUAAGGAGAAGGCUGCGGGUUCGAGUCCCGUACGGAACG [C22G C30A A45G]: the yeast fitness is no more than 0.5.

Consider GUUCCGUUGGCGUAAUGGUAAGGCGUCUGCCUCCUAAGGAGAAGACUGCGGGUUCGAGUCCCAUACGGAACG [C22G C29G G63A], for which the yeast fitness was no more than 0.5.

With GUUCCGUUGGCGUAAUGGUAAGGCGUCUCCUUCCUAAGAAGAAGACUGCGGGUUCGAGUCCCGUACGGAACG [C22G C31U G39A], the yeast fitness was found to be 0.636.

As for GUUCCGUUGGCGUAAUGGUAAGGCGUCUCGCUCCUAAGGAGAAGACUGCGGGUUCGAGUCCCGUACGGAUCG [C22G C30G A70U], the yeast fitness came out at 0.601.

Regarding GUUCCGUUGGCGUAAUGGUAAGGCGUCUCCGUCCUAAGGAGAAGACUGCGGGUUCGCGUCCCGUACGGCACG [C22G C31G A57C A69C], the yeast fitness was no more than 0.5.

Consider GUUCCGUUGGCGUAAUGGUAAGGCGUCUCCGUCCUAAGGAGAAGACUGCGGGUGCGAGUCCCGUACGGAACG [C22G C31G U54G], for which the yeast fitness amounted to 0.595.

Turning to GUUCCGUUGGCGUAAUGGUAAGGCGUCUCUCUCCUAGGGAGAUGACUGCGGGUUCGAGUCCCGUACGGAACG [C22G C30U A37G A43U], the yeast fitness was 0.549.

Turning to GUUCCGUUGGCGUAAUGGUAAGGCGUCUCGCUCCUAAGGAGAAGACCGCGGGUCCGAGUCCCGUACGGAACG [C22G C30G U47C U54C], the yeast fitness is no more than 0.5.

On to GUUCCGUUGGCGUAAUGGUAAGGCGUCUCGCUCCUAAGGAGAAGACUGCGGGUUAGAGUCCCGCACGGAACG [C22G C30G C55A U64C], for which the yeast fitness was 0.581.

Take GUUCCGUUGGCGUAAUGGUAAGGCGUCUCCCUCAUAAGGAGAAGACUGCGGGUUCGAGUCCCGUAAGGAACG [C22G C34A C66A]: the yeast fitness worked out at 0.703.

For GUUCCGUUGGCGUAAUGGUAAGGCGUCUCCAUCCUAAGGAGAGGACUGCGGGUUCGCGUCCCGUUCGGAACG [C22G C31A A43G A57C A65U], the yeast fitness was no more than 0.5.

Consider GUUCCGUUGGCGUAAUGGUAAGGCGUCUCACUCCUAAGGAGAAGACUGCGGGUUCGAGUCCCGUAAGGAACG [C22G C30A C66A], for which the yeast fitness is no more than 0.5.

With GUUCCGUUGGCGUAAUGGUAAGGCGUCUCCCUUCUAAGGAGAAGACUGCGGGUUCGAGUCCCGUACGGAACG [C22G C33U], the yeast fitness was 0.713.

As for GUUCCGUUGGCGUAAUGGUAAGGCGUCUCCCUCAUAAGGAGAAGACUGCGGGCUCGAGUCCCGUACGGAACG [C22G C34A U53C], the yeast fitness is 0.543.

GUUCCGUUGGCGUAAUGGUAAGGCGUCUCGCUCCUAAGGAGAAGACUGCAGGUUCGUGUCCCGUACGGAACG [C22G C30G G50A A57U]: the yeast fitness is no more than 0.5.

The record behind these values is the RNAGym collection of RNA variant scans (doi:10.1126/science.aae0568).
